ABCG2 inh = ABCG2 efflux pump inhibitors, primary screen, multiplex with ABCB1, IgMXP3 cells, flow cytometry; 0.1% of 190,000 active; AID 1325, 2008; inhibition, % at 6.6 µM; Broad substrate specificity ATP-binding cassette transporter ABCG2 (Homo sapiens), Q9UNQ0; JC-1 efflux;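 active = inhibition above 80%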;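 also: 0% = DMSO and 100% = nicardipine control wells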
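Test system: IgMXP3 (ABCG2) plus far-red-tagged CCRF-Adr (ABCB1) cells. Reagent: JC-1 dye as substrate. Timing: 10 min exposure at 25 °C with rotation, no wash. Measured by: flow cytometric JC-1 green MFI at 530 nm. Read-out: percent efflux inhibition, scaled nicardipine 100% to DMSO 0%. Control set: nicardipine and DMSO wells.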
ABCB1 inh = ABCB1 efflux pump inhibitors, primary screen, cell-based, multiplex, flow cytometry, ABCG2 counter-screen. inhibition, % at 6.6 µM. CCRF-Adr cells, JC-1 efflux. ATP-dependent translocase ABCB1 (Homo sapiens), P08183. 0.067% of 190,000 active; in the data active = inhibition above about 40%;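 also: 0% = vehicle and 100% = reference inhibitor; higher value means more JC-1 retained so stronger ABCB1 efflux block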
PMI activator = activators of human PMI, primary screen, biochemical, fluorescence intensity, near-Km mannose 6-phosphate. Mannose-6-phosphate isomerase (Homo sapiens), P34949. purified human PMI, coupled resazurin fluorescence, 20 min; active compounds read high; 1 = vehicle control, 0 substrate-free wells. activation factor at 20 µM. 0.005% of 190,000 active. AID 1214, 2008;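 active = activation factor of 2 or more at 20 µM, relative to plate controls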
Target sequence (P34949 whole entry, looked up): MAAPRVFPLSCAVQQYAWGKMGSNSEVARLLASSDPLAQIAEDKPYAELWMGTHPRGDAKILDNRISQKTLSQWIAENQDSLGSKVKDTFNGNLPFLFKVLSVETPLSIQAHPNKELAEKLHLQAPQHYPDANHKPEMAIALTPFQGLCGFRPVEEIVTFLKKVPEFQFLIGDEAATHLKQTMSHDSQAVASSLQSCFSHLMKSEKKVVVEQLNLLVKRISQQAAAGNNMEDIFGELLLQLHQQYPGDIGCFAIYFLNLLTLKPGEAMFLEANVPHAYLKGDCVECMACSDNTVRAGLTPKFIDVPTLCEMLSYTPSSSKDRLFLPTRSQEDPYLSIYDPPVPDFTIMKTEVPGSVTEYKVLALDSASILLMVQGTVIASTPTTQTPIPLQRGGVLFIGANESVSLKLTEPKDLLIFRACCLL
PMI act satM6P = human PMI activators, high substrate, primary screen, biochemical, fluorescence intensity, near-saturating mannose 6-phosphate; AID 1216, 2008; coupled PMI enzyme assay, resazurin fluorescence, 20 min; active compounds read high; 1 = untreated enzyme, 0 = substrate-free blank; activation factor at 20 µM; 0.34% of 190,000 active; Mannose-6-phosphate isomerase (Homo sapiens), P34949;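 active = activation factor of 2 or more at 20 µM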
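Material: human phosphomannose isomerase with PGI, G6PDH, diaphorase coupling enzymes; amount: PMI at 15 ng/mL final; also added: Mannose-6-phosphate 1.0 mM (near-saturating) plus 0.22 mM NADP+; incubation: enzyme reaction with compound 20 min at room temperature; signal: resorufin fluorescence (Ex 544/Em 590 nm) from resazurin via diaphorase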
ROMK mod = ROMK potassium channel modulators, primary screen, cell-based, thallium flux, MLSMR library; B-score at 10 µM; Tet-inducible ROMK, thallium flux fluorescence; actives lie on both sides; 2% of 130,000 active; AID 1918, 2009; ATP-sensitive inward rectifier potassium channel 1 (Homo sapiens), P48048;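 active = signal ratio slope over the read window, or its plate-corrected B-score, at least 3 SD from the plate mean, either direction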;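 also: B-score of the F/F0 ratio slope over 7 to 12 s after thallium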
KCC2 mod = KCC2 cotransporter modulators, thallium flux, primary screen, cell-based, HEK293 KCC2, FluoZin-2 fluorescence, MLSMR; KCC2 cells, thallium flux FluoZin-2 fluorescence; 2.2% of 190,000 active; B-score of Tl+ flux slope (higher = more flux/activation; lower = inhibition) at 10 µM; Solute carrier family 12 member 5 (Homo sapiens), Q9H2X9;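 active = thallium flux slope and its plate-corrected score both differing from the plate sample mean at a set confidence after two filtering rounds, in either direction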;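 also: slope of fluorescence scaled to starting intensity during 10 to 20 s after thallium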
ROMK retest = ROMK channel modulator hit retest, confirmation, cell-based, thallium flux, duplicate, resupplied hits | AID 1917, 2009 | fluorescence ratio; active compounds read low | 54% of 3,000 active | normalized thallium flux (F/F0 slope) at 10 µM | shares compounds with ROMK mod;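 active = Flux at 10 µM at least 3 SD below or above vehicle control mean in one or both replicates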
Numbers without * were called inactive. Rows were chosen to be rich in hits. Some 3.3% of all compounds tested hit in one or more screens of this group.

CCOc1ccc(/C(O)=C2/C(=O)C(=O)N(CC3CCCO3)C2c2cccs2)cc1 (configuration not stated) was read as ABCG2 inh -1, ABCB1 inh -9, PMI activator 1.1, PMI act satM6P 1, ROMK mod -0.015 and KCC2 mod -0.57.
`COCCCNC(=O)c1cn(CC(C)C)c(=O)c2c1c1ccccc1n2C` gave ABCG2 inh 39, ABCB1 inh 2, PMI activator 0.9, PMI act satM6P 1, ROMK mod -0.74 and KCC2 mod -0.75.
`Cc1ccc(-c2csc(NC(=O)C[n+]3cc(-c4ccccc4)n4c3CCC4)n2)cc1` gave ROMK mod -6.1*, KCC2 mod -2.3 and ROMK retest 0.06*.
For Cc1ccsc1/C=N/NC(=O)Cn1cnc2ccccc21 the results were ABCG2 inh 11, ABCB1 inh 0, PMI activator 1, PMI act satM6P 1 and KCC2 mod 0.62.
Screening Cc1ccc(S(=O)(=O)N2CCCN(S(=O)(=O)c3ccc4c(c3)OCCO4)CC2)cc1 returned ABCG2 inh 1, ABCB1 inh 1, PMI activator 1, PMI act satM6P 1, ROMK mod -3.8* and ROMK retest inconclusive.
CCSc1nc(-c2ccccc2)c(C#N)c(=O)[nH]1 was read as ABCG2 inh 14, ABCB1 inh 0, PMI activator 0.9, PMI act satM6P 1 and ROMK mod 0.038.
`COCc1cc(C)nc(SCC[N+](C)(C)CC(=O)Nc2cccc(C(F)(F)F)c2)c1C#N` gave ABCG2 inh 4, ABCB1 inh 1, PMI activator 1, PMI act satM6P 1, ROMK mod -2.6*, KCC2 mod -0.052 and ROMK retest 0.059*.
`COc1ccc(C2c3ccc(O)cc3Oc3ncn4nc(-c5ccncc5)nc4c32)cc1OC` (configuration not stated) gave KCC2 mod -1.6.
Screening O=[n+]1c2c(n([O-])c3cc(F)c(N4CCCC4)cc31)CCCC2 returned ABCG2 inh -2, ABCB1 inh -1, PMI activator 0.7, PMI act satM6P 0.5, ROMK mod -6.3* and ROMK retest 0.043*.
`Fc1cnc(N/N=C/c2ccc(-c3ccc(Br)cc3)o2)nc1N1CCOCC1` gave KCC2 mod 0.084.
For CC(C(Sc1ccccc1N)c1ccccc1)[N+](=O)[O-] (configuration not stated) the results were ROMK mod -5.1*, KCC2 mod 0.18 and ROMK retest 0.042*.
Cc1ccc(C(=O)NC(=S)N2CCN(c3ccccc3F)CC2)cc1 was read as ABCG2 inh 1, ABCB1 inh 0, PMI activator 0.9, PMI act satM6P 0.9, ROMK mod 3.4* and ROMK retest 0.1*.
`O=C(/C=C/c1cccs1)c1ccc(N2CCOCC2)cc1` gave ABCG2 inh 4, ABCB1 inh 0, PMI activator 1.1, PMI act satM6P 1, ROMK mod 2.5*, KCC2 mod -0.26 and ROMK retest 0.076.
CCOC(=O)CSc1nc2c(sc3ccccc32)c(=O)n1CCCN1CCOCC1 was read as ABCG2 inh 5, ABCB1 inh 2, PMI activator 0.8, PMI act satM6P 0.8, ROMK mod -0.63 and KCC2 mod -1.2.
For Oc1ccc(/C=N/NC(=S)N/N=C/c2ccc(O)cc2)cc1 the results were ABCG2 inh -1, ABCB1 inh 0, PMI activator 1, PMI act satM6P 1.1, ROMK mod 3.3*, KCC2 mod -0.34 and ROMK retest 0.093.
COc1cc(C(=O)N/N=C/c2sccc2C)cc(OC)c1OC was read as ABCG2 inh 4, ABCB1 inh 1, PMI activator 0.9, PMI act satM6P 0.9, ROMK mod 5.1*, KCC2 mod -0.1 and ROMK retest inconclusive.
For CC(/C=C(\NC(=O)c1ccccc1)C(=O)N=Nc1c(O)[nH]c2ccc(C)cc12)=C\c1ccccc1 the results were ABCG2 inh 0, ABCB1 inh 0, PMI activator 1, PMI act satM6P 1.1, ROMK mod -1.2 and KCC2 mod -0.45.
COc1ccc(OCC(=O)NNc2c3ccccc3nc3ccccc23)cc1 was read as ABCG2 inh 12, ABCB1 inh 2, PMI activator 0.9, PMI act satM6P 0.8 and ROMK retest inconclusive.
`CCOc1ccc2cc(/C=C/C(=O)c3ccco3)c(Cl)nc2c1` gave ABCG2 inh 5, ABCB1 inh 1, PMI activator 1.1, PMI act satM6P 1.1, ROMK mod -3.5 and KCC2 mod -0.0071.
Cc1ccc(-c2nnc(CSc3nnc(COc4ccccc4)n3-c3ccccc3)o2)cc1 was read as ABCG2 inh -1, ABCB1 inh 1, PMI activator 1, PMI act satM6P 1, ROMK mod -3.5*, KCC2 mod -2.4 and ROMK retest 0.053*.
Screening Cc1cccn2c(=O)c(/C=C3\SC(=S)NC3=O)c(NCCCN3CCOCC3)nc12 returned KCC2 mod -4.6 and ROMK retest 0.053*.
Screening COc1cc2[nH]c(=O)n(CCCCCC(=O)N3CC=C(c4ccccc4)CC3)c(=O)c2cc1OC returned ABCG2 inh 6, ABCB1 inh 1, PMI activator 1, PMI act satM6P 1, ROMK mod -1.7 and KCC2 mod -1.1.
NNC(=O)c1cc2c(N3CCC(Cc4ccccc4)CC3)ncnc2s1 was read as ABCG2 inh 1, ABCB1 inh 0, PMI activator 1.2, PMI act satM6P 1.1, ROMK mod -4.5*, KCC2 mod -0.96 and ROMK retest 0.073.
`C(=N\Nc1nc(Nc2ccccc2)nc(N2CCCCC2)n1)/c1ccco1` gave ABCG2 inh 2, ABCB1 inh 1, PMI activator 0.8 and PMI act satM6P 0.8.
`N#CC1=C(N)NC(SCC(=O)O)=C(C#N)C12CCCC2` gave ABCG2 inh 0, ABCB1 inh 0, PMI activator 0.9, PMI act satM6P 0.8, ROMK mod -0.97 and KCC2 mod -0.62.
